From ChEMBL document CHEMBL4689842, “EUbOPEN Chemogenomics Library wave 1” (2021)
“And” between values parts separate entries of the source, which are not always exact repeats. Equal entries are not always repeated.

System: U2OS
Experiment: Multiplex assay against U2OS
Format: toxicity, cell-based
Details: human
Summary of the method: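 Phenotypes for tubulin, mitochondrial mass and membrane permeability are expressed as per cents of healthy-nucleus cells. Cells were stained live at seeding with Hoechst33342, BioTracker Green Microtubule Cytoskeleton Dye, MitoTracker Red and Annexin V Alexa Fluor 680, then imaged after compound addition on a CQ1 microscope at 37°C and 5% CO2. Machine-learning gating in CellPathfinder separated Hoechst high-intensity objects from normal cells, divided normal cells by nuclear state (healthy, pyknosed, fragmented) and divided pyknosed cells into mitotic or apoptotic.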

[1] = 12 h, 1 µM, compound concentration 1 uM, replicate 1
[2] = 12 h, 1 µM, compound concentration 1 uM, replicate 2
[3] = 12 h, 10 µM, compound concentration 10 uM, replicate 1
[4] = 12 h, 10 µM, compound concentration 10 uM, replicate 2
[5] = 24 h, 1 µM, compound concentration 1 uM, replicate 1
[6] = 24 h, 1 µM, compound concentration 1 uM, replicate 2
[7] = 24 h, 10 µM, compound concentration 10 uM, replicate 1
[8] = 24 h, 10 µM, compound concentration 10 uM, replicate 2
[9] = 48 h, 10 µM, compound concentration 10 uM, replicate 1
[10] = 48 h, 10 µM, compound concentration 10 uM, replicate 2

CNC(=O)c1ccc(Nc2nc(OC3CCCC3)c3c(-c4ccc5nc(C)oc5c4)c[nH]c3n2)c(OC)c1
Population Apoptotic (%) [1]: 36%
Population Fragmented Nuclei (%) [1]: 10%
Population Healthy Nuclei (%) [1]: 64%
Population Hoechst High Intensity Objects (%) [1]: 2%
Population Membrane Permeable-Phenotype (%) [1]: 58%
Population Mitochondria Different-Phenotype (%) [1]: 45%
Population Mitotic Cells (%) [1]: 63%
Population Normal (%) [1]: 97%
Population Pyknosed Nuclei (%) [1]: 25%
Population Apoptotic (%) [2]: 30%
Population Fragmented Nuclei (%) [2]: 14%
Population Healthy Nuclei (%) [2]: 72%
Population Hoechst High Intensity Objects (%) [2]: 6%
Population Membrane Permeable-Phenotype (%) [2]: 63%
Population Mitochondria Different-Phenotype (%) [2]: 40%
Population Mitotic Cells (%) [2]: 70%
Population Normal (%) [2]: 93%
Population Pyknosed Nuclei (%) [2]: 13%
Population Tubulin-Different-Phenotype (%) [2]: 100%
Population Apoptotic (%) [3]: 30%
Population Fragmented Nuclei (%) [3]: 1%
Population Healthy Nuclei (%) [3]: 87%
Population Hoechst High Intensity Objects (%) [3]: 1%
Population Membrane Permeable-Phenotype (%) [3]: 62%
Population Mitochondria Different-Phenotype (%) [3]: 18%
Population Mitotic Cells (%) [3]: 70%
Population Normal (%) [3]: 98%
Population Pyknosed Nuclei (%) [3]: 11%
Population Tubulin-Different-Phenotype (%) [3]: 90%
Population Apoptotic (%) [4]: 25%
Population Fragmented Nuclei (%) [4]: 22%
Population Healthy Nuclei (%) [4]: 72%
Population Hoechst High Intensity Objects (%) [4]: 22%
Population Membrane Permeable-Phenotype (%) [4]: 54%
Population Mitochondria Different-Phenotype (%) [4]: 26%
Population Mitotic Cells (%) [4]: 75%
Population Normal (%) [4]: 77%
Population Pyknosed Nuclei (%) [4]: 4%
Population Tubulin-Different-Phenotype (%) [4]: 65%
Population Apoptotic (%) [5]: 89%
Population Fragmented Nuclei (%) [5]: 12%
Population Healthy Nuclei (%) [5]: 8%
Population Hoechst High Intensity Objects (%) [5]: 5%
Population Membrane Permeable-Phenotype (%) [5]: 92%
Population Mitochondria Different-Phenotype (%) [5]: 84%
Population Mitotic Cells (%) [5]: 10%
Population Normal (%) [5]: 94%
Population Pyknosed Nuclei (%) [5]: 79%
Population Tubulin-Different-Phenotype (%) [5]: 100%
Population Apoptotic (%) [6]: 60%
Population Fragmented Nuclei (%) [6]: 25%
Population Healthy Nuclei (%) [6]: 48%
Population Hoechst High Intensity Objects (%) [6]: 11%
Population Membrane Permeable-Phenotype (%) [6]: 65%
Population Mitochondria Different-Phenotype (%) [6]: 73%
Population Mitotic Cells (%) [6]: 40%
Population Normal (%) [6]: 88%
Population Pyknosed Nuclei (%) [6]: 25%
Population Apoptotic (%) [7]: 43%
Population Fragmented Nuclei (%) [7]: 6%
Population Healthy Nuclei (%) [7]: 73%
Population Hoechst High Intensity Objects (%) [7]: 1%
Population Membrane Permeable-Phenotype (%) [7]: 43%
Population Mitochondria Different-Phenotype (%) [7]: 18%
Population Mitotic Cells (%) [7]: 56%
Population Normal (%) [7]: 98%
Population Pyknosed Nuclei (%) [7]: 20%
Population Tubulin-Different-Phenotype (%) [7]: 71%
Population Apoptotic (%) [8]: 62%
Population Fragmented Nuclei (%) [8]: 23%
Population Healthy Nuclei (%) [8]: 67%
Population Hoechst High Intensity Objects (%) [8]: 14%
Population Membrane Permeable-Phenotype (%) [8]: 30%
Population Mitochondria Different-Phenotype (%) [8]: 28%
Population Mitotic Cells (%) [8]: 37%
Population Normal (%) [8]: 85%
Population Pyknosed Nuclei (%) [8]: 8%
Population Tubulin-Different-Phenotype (%) [8]: 55%

CN1CCN(C(=O)C(C)(C)c2ccc(C(=O)Nc3cn4cc(-c5ccncc5)ccc4n3)cc2)CC1 [T3-CLK]
Population Apoptotic (%) [3]: 37% and 22%
Population Healthy Nuclei (%) [3]: 90% and 71% and 89%
Population Hoechst High Intensity Objects (%) [3]: 5%
Population Mitotic Cells (%) [3]: 62% and 77%
Population Normal (%) [3]: 94%
Population Pyknosed Nuclei (%) [3]: 10% and 7%
Total Cell Count [3]: 128 and 143 and 333
Population Healthy Nuclei (%) [4]: 88% and 70% and 87%
Population Hoechst High Intensity Objects (%) [4]: 6% and 7% and 9%
Population Membrane Permeable-Phenotype (%) [4]: 62% and 21% and 25%
Population Mitotic Cells (%) [4]: 50% and 100% and 66%
Population Normal (%) [4]: 93% and 92% and 90%
Population Pyknosed Nuclei (%) [4]: 5% and 11% and 3%
Population Apoptotic (%) [7]: 36% and 62% and 33%
Population Fragmented Nuclei (%) [7]: 11% and 21% and 8%
Population Healthy Nuclei (%) [7]: 81% and 64% and 77%
Population Hoechst High Intensity Objects (%) [7]: 5% and 10% and 6%
Population Membrane Permeable-Phenotype (%) [7]: 52% and 26% and 34%
Population Mitotic Cells (%) [7]: 63% and 37% and 66%
Population Normal (%) [7]: 94% and 90% and 93%
Population Pyknosed Nuclei (%) [7]: 6% and 13% and 14%
Total Cell Count [7]: 137 and 141 and 262
Population Apoptotic (%) [8]: 50% and 22%
Population Fragmented Nuclei (%) [8]: 29% and 22% and 15%
Population Healthy Nuclei (%) [8]: 58% and 66% and 70%
Population Hoechst High Intensity Objects (%) [8]: 12% and 9%
Population Membrane Permeable-Phenotype (%) [8]: 17% and 19%
Population Mitotic Cells (%) [8]: 50% and 77%
Population Normal (%) [8]: 87%
Population Pyknosed Nuclei (%) [8]: 11%
Population Apoptotic (%) [9]: 73%
Population Fragmented Nuclei (%) [9]: 34%
Population Healthy Nuclei (%) [9]: 15%
Population Hoechst High Intensity Objects (%) [9]: 16%
Population Membrane Permeable-Phenotype (%) [9]: 56%
Population Mitochondria Different-Phenotype (%) [9]: 87%
Population Mitotic Cells (%) [9]: 26%
Population Normal (%) [9]: 83%
Population Pyknosed Nuclei (%) [9]: 50%
Population Tubulin-Different-Phenotype (%) [9]: 100%
Total Cell Count [9]: 145
Population Apoptotic (%) [10]: 61%
Population Fragmented Nuclei (%) [10]: 28%
Population Healthy Nuclei (%) [10]: 36%
Population Hoechst High Intensity Objects (%) [10]: 23%
Population Membrane Permeable-Phenotype (%) [10]: 63%
Population Mitochondria Different-Phenotype (%) [10]: 81%
Population Mitotic Cells (%) [10]: 38%
Population Normal (%) [10]: 76%
Population Pyknosed Nuclei (%) [10]: 35%
Population Tubulin-Different-Phenotype (%) [10]: 90%
Total Cell Count [10]: 57
